From ChEMBL document CHEMBL1134561, “6-Substituted-4-(3-bromophenylamino)quinazolines as putative irreversible inhibitors of the epidermal growth factor receptor (EGFR) and human epidermal growth factor receptor (HER-2) tyrosine kinases with enhanced antitumor activity” (J Med Chem, 2001)

Experiments:
[1] = molecular target: Epidermal growth factor receptor (Homo sapiens, UniProt P00533); assay: Inhibition of epidermal growth factor receptor using enzyme assay
SW-620 = assay: Inhibition of cell growth of SW620 cell lines using cell-based assay; type: functional; conditions: Homo sapiens
Method in brief: (§1)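 Cells kept in RPMI-1640 with 5% fetal bovine serum and plated at 5.0 × 10^4/mL. Next day they were dosed at 0.5, 5, 50, 500 and 5000 ng/mL and cultured 2 days. Survival was read by sulforhodamine B. IC50 is the concentration inhibiting growth by 50%, taken from the five-point dose-response curve.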

[2] = molecular target: Receptor tyrosine-protein kinase erbB-2 (Homo sapiens, UniProt P04626); assay: Inhibition of human epidermal growth factor receptor (HER-2) using enzyme assay
Method in brief: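 His6-tagged HER-2 cytoplasmic domain was expressed in Sf-9 cells and purified on Ni-NTA (about 80% pure). Enzyme (12.5 ng/well) was preincubated with compound 10 min at room temperature in HEPES pH 7.4. Autophosphorylation ran 1 h with MnCl2/Na3VO4/DTT buffer plus 0.1 mM ATP–50 mM MgCl2 (as added). Europium anti-phosphotyrosine time-resolved fluorescence was read at 340/615 nm. IC50 came from eight concentrations, mean of duplicates.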

A-431 [3] = assay: Inhibition of cell growth of human epidermoid carcinoma xenograft (A431) model using cell based assay; type: functional
SK-BR-3 = assay: Inhibition of cell growth of SKBr3 cell lines using cell-based assay; type: functional; conditions: Homo sapiens; method in brief: as §1
A-431 [4] = assay: Inhibition of human epidermoid carcinoma xenograft (A431) tumor growth; type: functional, cell-based
Method in brief: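 Female athymic nu/nu mice received 5 × 10^6 A431 cells sc in the flank. At 80–120 mg tumor mass they were randomized, 10 per group. Dosing was oral, once daily on days 1–10, 40 mg/kg in 0.2% Klucel, with a vehicle control. Tumor mass [(length × width²)/2] was measured every 7 days from day 8 to 29. Relative growth is versus day 0, compared by Student t-test of log values.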

Sequence of Receptor tyrosine-protein kinase erbB-2 (P04626 whole entry, the tested form may be a part): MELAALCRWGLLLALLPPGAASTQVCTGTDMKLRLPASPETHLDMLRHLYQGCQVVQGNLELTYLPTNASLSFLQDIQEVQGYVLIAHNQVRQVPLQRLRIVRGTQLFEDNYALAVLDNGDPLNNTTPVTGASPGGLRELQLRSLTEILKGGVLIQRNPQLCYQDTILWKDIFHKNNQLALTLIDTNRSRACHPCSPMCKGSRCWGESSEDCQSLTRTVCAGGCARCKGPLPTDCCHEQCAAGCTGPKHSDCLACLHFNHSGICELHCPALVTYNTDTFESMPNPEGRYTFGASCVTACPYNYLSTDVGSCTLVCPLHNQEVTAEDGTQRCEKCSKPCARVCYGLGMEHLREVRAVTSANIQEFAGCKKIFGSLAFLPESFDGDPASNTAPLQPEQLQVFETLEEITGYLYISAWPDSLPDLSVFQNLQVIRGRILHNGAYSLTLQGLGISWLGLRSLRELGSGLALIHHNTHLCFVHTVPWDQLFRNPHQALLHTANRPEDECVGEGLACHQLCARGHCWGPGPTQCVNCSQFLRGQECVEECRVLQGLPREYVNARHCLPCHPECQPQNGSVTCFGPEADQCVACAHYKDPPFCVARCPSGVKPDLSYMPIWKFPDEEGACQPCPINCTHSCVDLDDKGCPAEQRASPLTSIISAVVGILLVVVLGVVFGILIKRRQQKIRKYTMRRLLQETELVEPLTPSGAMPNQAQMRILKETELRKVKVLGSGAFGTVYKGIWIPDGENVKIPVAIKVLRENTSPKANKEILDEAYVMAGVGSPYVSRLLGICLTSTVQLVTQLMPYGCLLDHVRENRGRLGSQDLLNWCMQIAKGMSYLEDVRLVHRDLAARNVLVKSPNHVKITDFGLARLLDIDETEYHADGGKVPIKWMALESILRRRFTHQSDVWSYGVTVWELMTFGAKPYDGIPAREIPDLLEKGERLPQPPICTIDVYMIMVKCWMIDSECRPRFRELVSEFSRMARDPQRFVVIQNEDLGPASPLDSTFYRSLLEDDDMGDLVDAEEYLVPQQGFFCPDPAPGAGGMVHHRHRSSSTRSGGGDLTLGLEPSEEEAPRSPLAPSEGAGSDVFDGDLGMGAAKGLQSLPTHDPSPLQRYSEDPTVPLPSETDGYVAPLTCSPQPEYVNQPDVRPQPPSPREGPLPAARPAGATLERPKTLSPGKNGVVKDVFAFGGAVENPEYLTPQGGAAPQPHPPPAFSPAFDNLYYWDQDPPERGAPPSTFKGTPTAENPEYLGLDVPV
Sequence of Epidermal growth factor receptor (P00533 whole entry): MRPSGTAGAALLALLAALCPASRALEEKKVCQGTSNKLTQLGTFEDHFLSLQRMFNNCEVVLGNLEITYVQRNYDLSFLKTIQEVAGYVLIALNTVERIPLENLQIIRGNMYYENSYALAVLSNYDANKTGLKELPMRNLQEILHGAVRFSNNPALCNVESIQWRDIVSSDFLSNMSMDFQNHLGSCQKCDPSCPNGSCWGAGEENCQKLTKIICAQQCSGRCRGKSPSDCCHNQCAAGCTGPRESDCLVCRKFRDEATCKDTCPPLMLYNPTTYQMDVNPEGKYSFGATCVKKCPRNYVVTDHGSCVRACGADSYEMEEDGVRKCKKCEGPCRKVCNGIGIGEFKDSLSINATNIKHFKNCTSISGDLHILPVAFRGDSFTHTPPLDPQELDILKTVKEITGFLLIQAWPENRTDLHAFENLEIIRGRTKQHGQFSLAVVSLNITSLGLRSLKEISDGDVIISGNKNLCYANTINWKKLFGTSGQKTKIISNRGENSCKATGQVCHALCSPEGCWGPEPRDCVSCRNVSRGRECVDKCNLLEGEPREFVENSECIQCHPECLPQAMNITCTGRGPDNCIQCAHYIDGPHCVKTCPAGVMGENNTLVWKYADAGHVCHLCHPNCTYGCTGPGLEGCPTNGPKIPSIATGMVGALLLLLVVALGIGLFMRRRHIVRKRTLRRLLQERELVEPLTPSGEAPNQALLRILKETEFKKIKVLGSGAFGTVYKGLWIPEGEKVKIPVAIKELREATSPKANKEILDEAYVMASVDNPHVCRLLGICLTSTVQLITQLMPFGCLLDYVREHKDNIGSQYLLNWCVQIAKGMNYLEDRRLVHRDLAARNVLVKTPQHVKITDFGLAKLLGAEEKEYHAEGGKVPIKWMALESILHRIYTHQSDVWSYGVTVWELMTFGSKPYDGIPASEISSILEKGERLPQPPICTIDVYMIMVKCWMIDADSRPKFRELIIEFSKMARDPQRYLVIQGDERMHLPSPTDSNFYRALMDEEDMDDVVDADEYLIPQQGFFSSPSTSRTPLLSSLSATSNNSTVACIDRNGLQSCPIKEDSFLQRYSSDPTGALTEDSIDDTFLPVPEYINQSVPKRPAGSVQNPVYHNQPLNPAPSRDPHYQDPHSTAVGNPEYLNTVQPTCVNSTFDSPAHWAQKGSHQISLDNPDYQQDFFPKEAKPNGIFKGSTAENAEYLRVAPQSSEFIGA

IC50 [1] [nM]	IC50 (SW-620) [nM]	IC50 [2] [nM]	IC50 (A-431 [3]) [nM]	IC50 (SK-BR-3) [nM]	IC50 (A-431 [4]) [nM]	Compound
1130	12100	8830	8500	370	–	COC/C=C/C(=O)Nc1ccc2ncnc(Nc3cccc(Br)c3)c2c1
194	2860	2920	353	13	–	COC[C@@H]1CCCN1C/C=C\C(=O)Nc1ccc2ncnc(Nc3cccc(Br)c3)c2c1
85	232	113	77	4	–	CC(C)N(C)CC#CC(=O)Nc1ccc2ncnc(Nc3cccc(Br)c3)c2c1
–	530	14	–	11	–	CN(C)CC#CC(=O)Nc1ccc2ncnc(Nc3cccc(Br)c3)c2c1
–	1500	378	–	17	–	CC#CC(=O)Nc1ccc2ncnc(Nc3cccc(Br)c3)c2c1
250	12100	25700	–	1760	2100	CN(C)/C=C/C(=O)Nc1ccc2ncnc(Nc3cccc(Br)c3)c2c1
73	2390	1160	194	2	–	CCN(CC)C/C=C/C(=O)Nc1ccc2ncnc(Nc3cccc(Br)c3)c2c1
65	945	116	77	9	–	COCCOCC#CC(=O)Nc1ccc2ncnc(Nc3cccc(Br)c3)c2c1
85	10100	733	616	1	–	COC[C@H]1CCCN1C/C=C/C(=O)Nc1ccc2ncnc(Nc3cccc(Br)c3)c2c1
–	–	16	–	43	–	O=C(C#CCO)Nc1ccc2ncnc(Nc3cccc(Br)c3)c2c1
–	2340	301	–	2	–	CN(C)C/C=C/C(=O)Nc1ccc2ncnc(Nc3cccc(Br)c3)c2c1
59	2080	122	–	92	306	COCOCC#CC(=O)Nc1ccc2ncnc(Nc3cccc(Br)c3)c2c1
115	10500	5040	2340	478	–	CN1CCC=C(C(=O)Nc2ccc3ncnc(Nc4cccc(Br)c4)c3c2)C1
–	20700	15200	–	2220	–	C=C(C)C(=O)Nc1ccc2ncnc(Nc3cccc(Br)c3)c2c1
–	4130	114	–	15	95	C=CC(=O)Nc1ccc2ncnc(Nc3cccc(Br)c3)c2c1
–	12500	21700	–	742	–	C/C=C\C(=O)Nc1ccc2ncnc(Nc3cccc(Br)c3)c2c1
62	198	177	42	2	–	CCCN(CC#CC(=O)Nc1ccc2ncnc(Nc3cccc(Br)c3)c2c1)CCC
12	610	38	111	6	–	CCN(CC)CC#CC(=O)Nc1ccc2ncnc(Nc3cccc(Br)c3)c2c1
–	13100	91300	–	1100	–	C/C=C/C(=O)Nc1ccc2ncnc(Nc3cccc(Br)c3)c2c1
97	302	162	94	4	–	CC(C)N(CC#CC(=O)Nc1ccc2ncnc(Nc3cccc(Br)c3)c2c1)C(C)C
1120	11100	15600	1370	568	–	O=C(/C=C/Cn1cccn1)Nc1ccc2ncnc(Nc3cccc(Br)c3)c2c1
14	7530	414	329	3	–	CN(C/C=C/C(=O)Nc1ccc2ncnc(Nc3cccc(Br)c3)c2c1)CCO
9	1730	33	268	46	–	COCC#CC(=O)Nc1ccc2ncnc(Nc3cccc(Br)c3)c2c1
71	289	85	–	1	33	C=CCN(C)CC#CC(=O)Nc1ccc2ncnc(Nc3cccc(Br)c3)c2c1
62	5890	634	564	3	–	COCCN(C)C/C=C/C(=O)Nc1ccc2ncnc(Nc3cccc(Br)c3)c2c1
90	2280	1430	145	2	–	CCCN(C/C=C/C(=O)Nc1ccc2ncnc(Nc3cccc(Br)c3)c2c1)CCC
131	2620	1910	222	2	–	COC[C@@H]1CCCN1C/C=C/C(=O)Nc1ccc2ncnc(Nc3cccc(Br)c3)c2c1
107	470	458	–	3	128	C=C(CN1CCOCC1)C(=O)Nc1ccc2ncnc(Nc3cccc(Br)c3)c2c1

Compound	IC50 [1] [nM]	IC50 (SW-620) [nM]	IC50 [2] [nM]	IC50 (A-431 [3]) [nM]	IC50 (SK-BR-3) [nM]	IC50 (A-431 [4]) [nM]
O=C(C#CCN1CCSCC1)Nc1ccc2ncnc(Nc3cccc(Br)c3)c2c1	95	581	124	83	2	–
O=C(C#CCN1CCCCC1)Nc1ccc2ncnc(Nc3cccc(Br)c3)c2c1	57	302	73	32	2	–
COCC1CCCN1CC#CC(=O)Nc1ccc2ncnc(Nc3cccc(Br)c3)c2c1 (centres undefined)	65	324	117	81	2	–
O=C(/C=C/CN1CCCCC1)Nc1ccc2ncnc(Nc3cccc(Br)c3)c2c1	106	2680	1560	182	4	–
O=C(/C=C/CN1CCC(N2CCCCC2)CC1)Nc1ccc2ncnc(Nc3cccc(Br)c3)c2c1	68	4150	1590	756	10	–
O=C(/C=C/CN1CCOCC1)Nc1ccc2ncnc(Nc3cccc(Br)c3)c2c1	74	10700	2780	1890	13	–
O=C(/C=C/N1CCOCC1)Nc1ccc2ncnc(Nc3cccc(Br)c3)c2c1	215	2020	4180	–	1020	1080
CCN1CCN(CC#CC(=O)Nc2ccc3ncnc(Nc4cccc(Br)c4)c3c2)CC1	65	4600	183	598	62	–
O=C(/C=C/CN1CCSCC1)Nc1ccc2ncnc(Nc3cccc(Br)c3)c2c1	203	8470	2810	589	12	–
O=C(C#CCN1CCOCC1)Nc1ccc2ncnc(Nc3cccc(Br)c3)c2c1	20	1660	53	150	2	–
